Assays:
Type in all cases: functional
L1210 = experiment: Growth inhibition of cultured L1210 mouse leukemia cells was determined; settings: read-out: ID50 (the source's name)
Procedure, shortened: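 L1210 mouse leukemia cells in suspension in Eagle's MEM with 15% whole (non-dialyzed, non-heat-inactivated) fetal calf serum, antibiotics and 0.05 mM 2-mercaptoethanol, 37 °C, 5% CO2. Drugs in pH 7.4 phosphate buffer or Me2SO, generally 10^-7 to 10^-3 M. Coulter cell counts at 48 h; ID50 relative to untreated controls from dose–response curves, triplicate.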

Mus musculus [1] = experiment: Antitumor activity against L1210 leukemia in mice (Average weight per mouse on day 1.) at the dose of 160 mg/kg
Procedure, shortened: (§1)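 Male B6D2F1J mice (5–9 per group) received 10^5 L1210 cells i.p. on day 0 and drug from day 1, given qd×5 or q4d(2,6). Vehicles were sterile water, 0.05 M potassium phosphate pH 7.4, or 0.4% Tween 80/0.5% CMC/0.9% benzyl alcohol/0.9% saline. Read-out is average body weight per mouse (g) on day 1.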

Mus musculus [2] = experiment: Antitumor activity against L1210 leukemia in mice (Average weight per mouse on day 1.) at the dose of 320 mg/kg; procedure, shortened: as §1
Mus musculus [3] = experiment: Antitumor activity against L1210 leukemia in mice (Average weight per mouse on day 1.) at the dose of 640 mg/kg; procedure, shortened: as §1
Mus musculus [4] = experiment: Antitumor activity against L1210 leukemia in mice (Average weight per mouse on day 1.) at the dose of 80 mg/kg; procedure, shortened: as §1
Mus musculus [5] = experiment: Antitumor activity against L1210/ara-C leukemia in mice (Average weight per mouse on day 1.) at the dose of 160 mg/kg
Procedure, shortened: (§2)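 Male B6D2F1J mice, groups of 5–9, inoculated ip with 10^5 L1210/ara-C cells on day 0. Dosing began day 1 on a qd×5 or q4d(2,6) schedule. Ara-C was given in sterile water, the n-butyl phosphate ester in 0.05 M pH 7.4 potassium phosphate buffer, and others as suspensions in 0.4% Tween 80/0.5% CMC/0.9% benzyl alcohol/0.9% saline. Mice were weighed on days 1 and 7; 7-day change given in g and %.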

Mus musculus [6] = experiment: Antitumor activity against L1210/ara-C leukemia in mice (Average weight per mouse on day 1.) at the dose of 640 mg/kg; procedure, shortened: as §2
Mus musculus [7] = experiment: Antitumor activity against L1210/ara-C leukemia in mice (Average weight per mouse on day 1.) at the dose of 80 mg/kg; procedure, shortened: as §2
Mus musculus [8] = experiment: Antitumor activity against L1210 leukemia in mice (Percent increase in life span.) at the dose of 160 mg/kg
Procedure, shortened: (§3)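 Male B6D2F1J mice, groups of 5–9, inoculated ip with 10^5 L1210 cells on day 0. Dosing starts day 1 on a qd×5 or q4d(2,6) schedule. Vehicles are sterile water, pH 7.4 0.05 M potassium phosphate buffer, or 0.4% Tween 80/0.5% CMC/0.9% benzyl alcohol/0.9% saline. %ILS = (T/C − 1)×100 from median survival. Weights taken days 1 and 7.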

Mus musculus [9] = experiment: Antitumor activity against L1210 leukemia in mice (Percent increase in life span.) at the dose of 320 mg/kg; procedure, shortened: as §3
Mus musculus [10] = experiment: Antitumor activity against L1210 leukemia in mice (Percent increase in life span.) at the dose of 640 mg/kg; procedure, shortened: as §3
Mus musculus [11] = experiment: Antitumor activity against L1210 leukemia in mice (Percent increase in life span.) at the dose of 80 mg/kg; settings: L1210, dose 80 mg/kg; procedure, shortened: as §3
Mus musculus [12] = experiment: Antitumor activity against L1210/ara-C leukemia in mice (Percent increase in life span.) at the dose of 160 mg/kg
Procedure, shortened: (§4)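 Same protocol as the L1210 assay, but with 10^5 kinase-deficient L1210/ara-C cells inoculated ip into male B6D2F1J mice (groups of 5–9) on day 0. Treatment begins day 1, qd×5 or q4d(2,6). %ILS = (T/C − 1)×100 using median survival times of treated and control groups. Body weight recorded days 1 and 7.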

Mus musculus [13] = experiment: Antitumor activity against L1210 leukemia in mice (Average 7-day weight change (%)) at the dose of 160 mg/kg
Procedure, shortened: (§5)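 Male B6D2F1J mice, groups of five to nine, inoculated ip with 10^5 L1210 cells on day 0. Drug treatment started day 1 on qd×5 or q4d(2,6) schedule. Vehicles: ara-C in sterile water; the n-butyl phosphate ester in 0.05 M pH 7.4 potassium phosphate buffer; others as suspensions in 0.4% Tween 80/0.5% low-density CMC/0.9% benzyl alcohol/0.9% saline. Mice weighed days 1 and 7; 7-day weight change given as g/mouse and %.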

Mus musculus [14] = experiment: Antitumor activity against L1210 leukemia in mice (Average 7-day weight change (%)) at the dose of 320 mg/kg; procedure, shortened: as §5
Mus musculus [15] = experiment: Antitumor activity against L1210/ara-C leukemia in mice (Percent increase in life span.) at the dose of 320 mg/kg; procedure, shortened: as §4
Mus musculus [16] = experiment: Antitumor activity against L1210/ara-C leukemia in mice (Percent increase in life span.) at the dose of 640 mg/kg; procedure, shortened: as §4
Mus musculus [17] = experiment: Antitumor activity against L1210/ara-C leukemia in mice (Percent increase in life span.) at the dose of 80 mg/kg; procedure, shortened: as §4
Mus musculus [18] = experiment: Antitumor activity against L1210 leukemia in mice (Average 7-day weight change) at the dose of 160 mg/kg; procedure, shortened: as §5
Mus musculus [19] = experiment: Antitumor activity against L1210 leukemia in mice (Average 7-day weight change) at the dose of 320 mg/kg; procedure, shortened: as §5
Mus musculus [20] = experiment: Antitumor activity against L1210 leukemia in mice (Average 7-day weight change (%)) at the dose of 640 mg/kg; procedure, shortened: as §5
Mus musculus [21] = experiment: Antitumor activity against L1210 leukemia in mice (Average 7-day weight change (%)) at the dose of 80 mg/kg; procedure, shortened: as §5
Mus musculus [22] = experiment: Antitumor activity against L1210/ara-C leukemia in mice (Average 7-day weight change) at the dose of 160 mg/kg
Procedure, shortened: (§6)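 Male B6D2F1J mice (5–9 per group) were given 10^5 L1210/ara-C cells i.p. on day 0, with treatment from day 1 on qd×5 or q4d(2,6). Vehicles were sterile water, pH 7.4 0.05 M phosphate buffer, or a Tween 80/CMC/benzyl alcohol saline suspension. Weights were taken on days 1 and 7; change is expressed in g/mouse and as a percentage.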

Mus musculus [23] = experiment: Antitumor activity against L1210/ara-C leukemia in mice (Average 7-day weight change) at the dose of 320 mg/kg; procedure, shortened: as §6
Mus musculus [24] = experiment: Antitumor activity against L1210/ara-C leukemia in mice (Average 7-day weight change) at the dose of 640 mg/kg; procedure, shortened: as §2
Mus musculus [25] = experiment: Antitumor activity against L1210/ara-C leukemia in mice (Average 7-day weight change) at the dose of 80 mg/kg; procedure, shortened: as §2
Mus musculus [26] = experiment: Antitumor activity against L1210 leukemia in mice (Average 7-day weight change) at the dose of 640 mg/kg
Procedure, shortened: (§7)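 Male B6D2F1J mice in groups of five to nine were inoculated i.p. with 10^5 L1210 cells on day 0. Dosing began on day 1 on a qd×5 or q4d(2,6) schedule. The vehicle was sterile water, pH 7.4 0.05 M potassium phosphate buffer, or a saline suspension with 0.4% Tween 80, 0.5% CMC and 0.9% benzyl alcohol. Mice were weighed on days 1 and 7; read-out is average weight change per mouse.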

Mus musculus [27] = experiment: Antitumor activity against L1210 leukemia in mice (Average 7-day weight change) at the dose of 80 mg/kg; procedure, shortened: as §7
Mus musculus [28] = experiment: Antitumor activity against L1210/ara-C leukemia in mice (Average 7-day weight change (%)) at the dose of 160 mg/kg; procedure, shortened: as §6
Mus musculus [29] = experiment: Antitumor activity against L1210/ara-C leukemia in mice (Average 7-day weight change (%)) at the dose of 320 mg/kg; procedure, shortened: as §6
Mus musculus [30] = experiment: Antitumor activity against L1210/ara-C leukemia in mice (Average 7-day weight change (%)) at the dose of 640 mg/kg; procedure, shortened: as §6
Mus musculus [31] = experiment: Antitumor activity against L1210/ara-C leukemia in mice (Average 7-day weight change (%)) at the dose of 80 mg/kg; procedure, shortened: as §6
B16 = experiment: Growth inhibition of B16 mouse melanoma cells in culture was determined; settings: read-out: ID50 (the source's name)
Procedure, shortened: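 B16 mouse melanoma monolayers in McCoy's 5A with 10% whole fetal calf serum, streptomycin and penicillin, 37 °C, 5% CO2. Drugs were dissolved in 0.05 M pH 7.4 potassium phosphate buffer or Me2SO and dosed at regularly spaced concentrations, generally 10^-7 to 10^-3 M. Cells were counted after 48 h; ID50 versus untreated controls was read from dose–response curves, triplicate.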

Which IC50 (L1210) does the source give for CCCCOP(=O)(O)OC[C@H]1O[C@@H](n2ccc(N)nc2=O)[C@@H](O)[C@@H]1O here?
The IC50 was 7.5 µM.

And the Average weight (Mus musculus [1])?
The Average weight was 23.6 g mouse-1.

And the Average weight (Mus musculus [2])?
Its Average weight is 22.4 g mouse-1.

And the Average weight (Mus musculus [3])?
Its Average weight is 22.8 g mouse-1.

And the Average weight (Mus musculus [4])?
The Average weight was 22 g mouse-1.

What about the Average weight (Mus musculus [5]) of the same compound?
The Average weight was 22.2 g mouse-1.

What about the Average weight (Mus musculus [6]) of the same compound?
Its Average weight is 22.6 g mouse-1.

And the Average weight (Mus musculus [7])?
Its Average weight is 23.4 g mouse-1.

What about the ILS at 160 mg/kg (Mus musculus [8]) of the same compound?
Its ILS at 160 mg/kg is 50%.

What about the ILS at 320 mg/kg (Mus musculus [9]) of the same compound?
Its ILS at 320 mg/kg is 87%.

What about the ILS at 640 mg/kg (Mus musculus [10]) of the same compound?
Its ILS at 640 mg/kg is 87%.

What about the ILS at 80 mg/kg (Mus musculus [11]) of the same compound?
The ILS at 80 mg/kg was 37%.

What about the ILS at 160 mg/kg (Mus musculus [12]) of the same compound?
The ILS at 160 mg/kg was 0%.

What about the Weight change (Mus musculus [13]) of the same compound?
Its Weight change is 4%.

What about the Weight change (Mus musculus [14]) of the same compound?
The Weight change was 3%.

And the ILS at 320 mg/kg (Mus musculus [15])?
Its ILS at 320 mg/kg is 0%.

And the ILS at 640 mg/kg (Mus musculus [16])?
The ILS at 640 mg/kg was -13%.

What about the ILS at 80 mg/kg (Mus musculus [17]) of the same compound?
Its ILS at 80 mg/kg is 0%.

And the Weight change (Mus musculus [18])?
Its Weight change is 1 g mouse-1.

And the Weight change (Mus musculus [19])?
Its Weight change is 0.6 g mouse-1.

What about the Weight change (Mus musculus [20]) of the same compound?
The Weight change was 1%.

And the Weight change (Mus musculus [21])?
The Weight change was 10%.

What about the Weight change (Mus musculus [22]) of the same compound?
The Weight change was 3.6 g mouse-1.

And the Weight change (Mus musculus [23])?
The Weight change was 1 g mouse-1.

And the Weight change (Mus musculus [24])?
Its Weight change is 0.2 g mouse-1.

What about the Weight change (Mus musculus [25]) of the same compound?
Its Weight change is 3 g mouse-1.

And the Weight change (Mus musculus [26])?
The Weight change was 0.2 g mouse-1.

What about the Weight change (Mus musculus [27]) of the same compound?
Its Weight change is 2.6 g mouse-1.

What about the Weight change (Mus musculus [28]) of the same compound?
Its Weight change is 16%.

What about the Weight change (Mus musculus [29]) of the same compound?
The Weight change was 5%.

What about the Weight change (Mus musculus [30]) of the same compound?
Its Weight change is 0%.

What about the Weight change (Mus musculus [31]) of the same compound?
Its Weight change is 13%.

What about the IC50 (B16) of the same compound?
The IC50 was 130 µM.
